Measured values published in ChEMBL document CHEMBL1127543, “Dual angiotensin converting enzyme/thromboxane synthase inhibitors” (J Med Chem, 1994).
Active and inactive are the calls of the source. The calls are words filed in the database; no cut-off is given here.

Columns and labels:
[1] = target: T1, Angiotensin-converting enzyme (Oryctolagus cuniculus, UniProt P12822); assay: Tested for 50% inhibition of Angiotensin converting enzyme(ACE) obtained from rabbit lung (in vitro)
T1 sequence (P12822 whole entry): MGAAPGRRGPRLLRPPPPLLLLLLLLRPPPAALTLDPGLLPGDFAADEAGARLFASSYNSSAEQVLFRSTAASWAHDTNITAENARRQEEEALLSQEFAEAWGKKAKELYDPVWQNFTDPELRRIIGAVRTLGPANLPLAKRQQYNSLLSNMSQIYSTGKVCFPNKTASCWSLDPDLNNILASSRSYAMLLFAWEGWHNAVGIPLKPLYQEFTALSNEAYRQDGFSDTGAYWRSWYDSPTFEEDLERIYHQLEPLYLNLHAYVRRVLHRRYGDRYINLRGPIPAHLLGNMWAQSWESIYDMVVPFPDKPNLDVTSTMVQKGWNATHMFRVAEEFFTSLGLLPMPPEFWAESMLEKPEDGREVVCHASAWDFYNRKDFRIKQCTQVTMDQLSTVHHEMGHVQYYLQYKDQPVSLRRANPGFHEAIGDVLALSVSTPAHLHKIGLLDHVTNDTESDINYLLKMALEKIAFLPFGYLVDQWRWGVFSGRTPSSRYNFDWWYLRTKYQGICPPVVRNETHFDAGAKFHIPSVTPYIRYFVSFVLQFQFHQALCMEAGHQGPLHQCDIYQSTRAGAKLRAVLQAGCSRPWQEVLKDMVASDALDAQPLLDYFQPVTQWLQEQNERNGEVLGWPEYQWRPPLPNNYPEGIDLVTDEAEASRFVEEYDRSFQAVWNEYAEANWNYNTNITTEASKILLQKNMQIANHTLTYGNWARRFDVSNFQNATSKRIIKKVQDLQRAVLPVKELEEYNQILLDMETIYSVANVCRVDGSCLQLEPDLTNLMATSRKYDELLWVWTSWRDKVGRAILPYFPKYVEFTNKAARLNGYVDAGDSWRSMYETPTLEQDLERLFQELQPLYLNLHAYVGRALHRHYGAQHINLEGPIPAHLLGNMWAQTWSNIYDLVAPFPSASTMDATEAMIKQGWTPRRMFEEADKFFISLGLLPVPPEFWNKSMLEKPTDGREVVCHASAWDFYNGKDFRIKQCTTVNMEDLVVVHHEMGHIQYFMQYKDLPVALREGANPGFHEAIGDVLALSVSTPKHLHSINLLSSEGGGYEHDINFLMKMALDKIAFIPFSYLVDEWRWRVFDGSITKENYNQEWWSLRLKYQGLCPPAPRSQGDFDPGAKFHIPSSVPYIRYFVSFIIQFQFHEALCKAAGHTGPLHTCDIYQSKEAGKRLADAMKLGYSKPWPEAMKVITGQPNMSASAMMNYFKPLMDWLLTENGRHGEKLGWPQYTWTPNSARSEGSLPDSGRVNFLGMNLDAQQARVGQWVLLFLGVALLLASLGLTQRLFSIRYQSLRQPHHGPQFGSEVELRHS
In short: (§1)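 ACE was partially purified from rabbit lung and incubated with the synthetic substrate Hip-His-Leu. The hippuric acid product was measured spectrophotometrically. IC50 was read graphically from a range of inhibitor concentrations within the assay's linear range. Each determination was done in duplicate and repeated once.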

[2] = target: T2, Thromboxane-A synthase (Homo sapiens, UniProt P24557); assay: Tested for 50% inhibition of thromboxane synthase (TxS) in human platelets (in vitro)
T2 sequence (P24557 whole entry): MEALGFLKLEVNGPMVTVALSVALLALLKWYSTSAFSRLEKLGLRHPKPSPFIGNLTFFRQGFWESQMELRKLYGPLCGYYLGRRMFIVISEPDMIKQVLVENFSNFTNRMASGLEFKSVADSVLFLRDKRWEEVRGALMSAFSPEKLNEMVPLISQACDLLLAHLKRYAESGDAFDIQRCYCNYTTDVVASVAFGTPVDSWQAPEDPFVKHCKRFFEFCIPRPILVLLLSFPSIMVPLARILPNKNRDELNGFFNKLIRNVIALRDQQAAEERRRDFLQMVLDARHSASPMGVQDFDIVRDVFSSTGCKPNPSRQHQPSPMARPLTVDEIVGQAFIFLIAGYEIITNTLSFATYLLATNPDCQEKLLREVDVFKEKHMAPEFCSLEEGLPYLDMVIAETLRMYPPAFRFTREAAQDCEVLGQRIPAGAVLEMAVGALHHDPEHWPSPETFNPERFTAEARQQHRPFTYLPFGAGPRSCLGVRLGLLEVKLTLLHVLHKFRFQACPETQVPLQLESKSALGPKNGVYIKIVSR
In short: (§2)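 IC50 was obtained graphically from a range of compound concentrations within the linear range of the assay. Determinations were made in duplicate and repeated once.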

[3] = target: T1, Angiotensin-converting enzyme; assay: Tested for 50% inhibition of Angiotensin converting enzyme(ACE) obtained from rabbit lung (in vitro); Not active; in short: as §1
[4] = tested on: Rattus norvegicus; assay: Tested for percent inhibition of maximum angiotensin I (AI) pressor response in rats on oral administration of 300 mg/kg after 2 hr; type: functional
In short: (§3)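 Conscious catheterized SHR were prepared as for blood pressure recording. At set times after dosing, angiotensin I was injected intraarterially in 0.5 mL. The rise in arterial pressure was recorded and expressed as percent inhibition of the angiotensin I pressor response.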

[5] = tested on: Rattus norvegicus; assay: Antihypertensive activity was measured in spontaneously hypertensive rat (SHR) by measuring the maximum blood pressure when administered orally at dose of 10 mg/kg after 4 hr; type: functional; conditions: route oral
In short: (§4)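 Conscious, fully ambulatory SHR (250–280 g) were fitted with an arterial catheter led through an infusion swivel inside a protective spring. After 24 h recovery from surgery, rats were housed singly. Mean arterial pressure was recorded continuously after dosing over a 6-h period, with later readings up to 24 h. Rats had chow and tap water freely under a 12-h light cycle.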

[6] = tested on: Rattus norvegicus; assay: Antihypertensive activity was measured in spontaneously hypertensive rat (SHR) by measuring the blood pressure after 24 hours when administered orally at dose of 10 mg/kg; type: functional; conditions: route oral; in short: as §4
[7] = target: T2, Thromboxane-A synthase; assay: Tested for 50% inhibition of thromboxane synthase (TxS) in human platelets (in vitro); Not active; in short: as §2
[8] = tested on: Rattus norvegicus; assay: Antihypertensive activity was measured in spontaneously hypertensive rat (SHR) by measuring the maximum blood pressure when administered orally at dose of 10 mg/kg after 5 h; type: functional; conditions: route oral; in short: as §4
[9] = tested on: Rattus norvegicus; assay: Antihypertensive activity was measured in spontaneously hypertensive rat (SHR) by measuring the blood pressure after 24 hours on interarterial administration at dose of 1 mg/kg; Not significant; type: functional, organism-based; design: dose 1 mg/kg; conditions: Artery; in short: as §4
[10] = tested on: Rattus norvegicus; assay: Tested for percent inhibition of maximum angiotensin I (AI) pressor response in rats on oral administration of 300 mg/kg after 5 hr; type: functional; in short: as §3
[11] = tested on: Rattus norvegicus; assay: Tested for percent inhibition of maximum angiotensin I (AI) pressor response in rats on oral administration of 300 mg/kg after 0.5 hr; type: functional; in short: as §3
[12] = tested on: Rattus norvegicus; assay: Antihypertensive activity was measured in spontaneously hypertensive rat (SHR) by measuring the blood pressure on interarterial administration at dose of 1 mg/kg after 5 h; type: functional, Artery; in short: as §4

## Cc1c(-c2cccnc2)n(CCCCCCCC(=O)O[C@@H]2C[C@H](N[C@@H](CCc3ccccc3)C(=O)O)C(=O)N(CC(=O)O)c3ccccc32)c2ccccc12
[1]
  IC50: 90 nM
[2]
  IC50: 20 nM

## CCOP(=O)(O)CCCCn1c(-c2cccnc2)c(C)c2ccccc21.Cl
[3]
  IC50: Not Active
[2]
  IC50: 9 nM

## Cc1c(-c2cccnc2)n(CCCCP(=O)(O)OC2CCc3ccccc3N(CC(=O)O)C2=O)c2ccccc12 (centres undefined)
[1]
  IC50: 30 nM
[2]
  IC50: 20 nM

## Cc1c(-c2cccnc2)n(CCCCC(=O)O)c2ccccc12
[3]
  IC50: Not Active

## NCCCC[C@H](N[C@@H]1CCc2ccccc2N(CC(=O)O)C1=O)C(=O)O
[1]
  IC50: 7 nM
[4]
  inhibition in vivo at 300 mg/kg: 70%
[5]
  Max delta BP: -30 mmHg
[6]
  Delta blood pressure: -18 mmHg

## CC(=O)O[C@@H]1C[C@H](N[C@@H](CCc2ccccc2)C(=O)O)C(=O)N(CC(=O)O)c2ccccc21
[1]
  IC50: 6 nM

## Cc1c(-c2cccnc2)n(CCCCP(=O)(O)O)c2ccccc12
[3]
  IC50: Not Active
[2]
  IC50: 100 nM

## CCOC(=O)[C@H](CCc1ccccc1)N[C@H]1CCc2ccccc2N(CC(=O)O)C1=O [BENAZEPRIL]
[7]
  IC50: Not Active
[1]
  IC50: 2 nM

## O=C(O)C(CCCCc1cccc2cncn12)CCC(=O)N1c2ccccc2C[C@H]1C(=O)O (some centres undefined)
[1]
  IC50: 20 nM

## Cn1c(-c2cccnc2)c(CCCCCC(=O)N(CCO)CCCC[C@H](N[C@H]2CCc3ccccc3N(CC(=O)O)C2=O)C(=O)O)c2cc(Cl)ccc21
[8]
  Max delta BP: -42 mmHg
[9]
  Delta blood pressure: inactive
[1]
  IC50: 10 nM
[10]
  inhibition in vivo at 300 mg/kg: 30%
[6]
  Delta blood pressure: -30 mmHg
[11]
  inhibition in vivo at 300 mg/kg: 76%
[12]
  Max delta BP: -23 mmHg
